Assay type in all cases: functional
Test [1] relates to Rattus norvegicus. The test can be described thus: Inhibition of thromboxane B2 production in whole blood of rats, 6 hr after a peroral dose of 1.0 mg/kg. The settings on record: route oral. A digest of the protocol: (§1)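 Rats were dosed orally at 1 mg/kg with compound suspended in water; controls received vehicle. Whole blood was drawn from the external jugular vein under anesthesia at 1, 3 and 6 h, held on ice 15 min, then clotted at 37 °C for 1 h. Serum was separated at 1000g for 10 min. TXB₂, 6-keto-PGF₁α (the PGI₂ metabolite) and PGE₂ were measured by radioimmunoassay. Prostanoid enhancement is expressed as x-fold at 1 h.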

For test [2], the system named is Rattus norvegicus. The test can be described thus: Increase in serum prostaglandin I2 levels in incubated whole blood from rats, 1 hr following 1 mg/kg p.o. To be noted: route oral. An outline of the steps:
as §1

Test [3] deals with Rattus norvegicus. The test can be described thus: Inhibition of thromboxane B2 production in whole blood of rat 75 min after intravenous injection of compound at 0.1 mg/kg. To be noted: 1.25 h. A digest of the protocol: (§2)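 The compound was given intravenously to rats in physiological saline; controls received vehicle. Whole blood was drawn from the external jugular vein under anesthesia at 15, 45 and 75 min. Samples were kept on ice 15 min, clotted at 37 °C for 1 h and centrifuged (1000g, 10 min). Serum TXB₂ was measured by radioimmunoassay and expressed as % inhibition.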

The subject of test [4] is Rattus norvegicus. The experiment in a line: Inhibition of thromboxane B2 production in whole blood of rat 45 min after intravenous injection of compound at 0.1 mg/kg. The settings on record: 0.75 h. A digest of the protocol:
as §2

Test [5] has as its system Rattus norvegicus. The experiment in a line: Inhibition of thromboxane B2 production in whole blood of rats 1 hr following 1 mg/kg p.o. To be noted: route oral. A digest of the protocol:
as §1

Test [6] is filed under the species Rattus norvegicus. The test can be described thus: In vitro inhibition of thromboxane A2 production in rat platelet-rich plasma. An outline of the steps: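 Citrated rat platelet-rich plasma (4 × 10⁷ platelets) was preincubated with compound for 1 min at room temperature with gentle shaking. Sodium arachidonate (final 0.5 mmol) started the reaction, which ran 5 min at room temperature with vigorous shaking. Indomethacin (final 0.1 mmol) stopped it. After centrifugation (1000g, 5 min), supernatant TXB₂ was measured by radioimmunoassay. IC₅₀ is the concentration giving 50% inhibition of TXB₂ production.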

Test [7] concerns Rattus norvegicus. The test can be described thus: Inhibition of thromboxane B2 production in whole blood of rats, 3h after a peroral dose of 1.0 mg/kg. The settings on record: route oral. An outline of the steps:
as §1

Test [8] has as its system Rattus norvegicus. The experiment in a line: Inhibition of thromboxane B2 production in whole blood of rat 15 min after intravenous injection of compound at 0.1 mg/kg. To be noted: 0.25 h. An outline of the steps: as §2
The subject of test [9] is Rattus norvegicus. The experiment in a line: Enhancement of prostaglandin E2 levels in serum of incubated whole blood at 1 hr after an oral dose of 1 mg/kg. A digest of the protocol: as §1
Test [10] concerns Rattus norvegicus. The experiment in a line: Inhibition of thromboxane B2 production in whole blood of rats, 1 hr after a peroral dose of 0.1 mg/kg. The settings on record: route oral.
Test [11] deals with Rattus norvegicus. The experiment in a line: Inhibition of thromboxane B2 production in whole blood of rats, 4 hr after a peroral dose of 0.1 mg/kg. The settings on record: route oral.
For test [12], the system named is Rattus norvegicus. The test can be described thus: Inhibition of thromboxane A2 production in whole blood of rats, 4 hr after a peroral dose of 1.0 mg/kg. To be noted: route oral.
For test [13], the system named is Rattus norvegicus. The experiment in a line: Inhibition of thromboxane A2 production in whole blood of rats, 4 hr after a peroral dose of 0.1 mg/kg. To be noted: route oral.

Consider `O=C([O-])c1ccc2c(c1)CCC(Cc1cncs1)C2.[Na+]` (stereo unspecified), for which the inhibition in vivo at 1 mg/kg in the test on Rattus norvegicus [1] came out at 78%; with Rattus norvegicus [5], 93%; in the test with Rattus norvegicus [7], 88%. Besides, the x fold is recorded as 2.55 in the test on Rattus norvegicus [2] and 5.26 in the test with Rattus norvegicus [9]. Besides, the results for the inhibition in vivo at 0.1 mg/kg in the test on Rattus norvegicus [3], in the test on Rattus norvegicus [4] and with Rattus norvegicus [8] were 75%, 87% and 90%, respectively. Further, in the test listed under Rattus norvegicus [6], the IC50 amounted to 140 nM.

With `O=C([O-])c1cccc2c1CCCC2CCc1cncs1.[Na+]` (stereo unspecified), the inhibition in vivo at 1 mg/kg in the test with Rattus norvegicus [1] was 86%; in the test on Rattus norvegicus [5], 97%; with Rattus norvegicus [7], 93%. The x fold is listed as 2.68 with Rattus norvegicus [2] and 5.63 with Rattus norvegicus [9]. The values for the inhibition in vivo at 0.1 mg/kg in the test on Rattus norvegicus [3], with Rattus norvegicus [4] and in the test with Rattus norvegicus [8] were 67%, 79% and 88%, respectively. The same compound displayed an IC50 in the test filed under Rattus norvegicus [6] of 370 nM.

`C/C(=C\c1ccc(Cc2cncs2)cc1)C(=O)O`: the inhibition in vivo at 1 mg/kg in the test with Rattus norvegicus [5] was 44%. In the test filed under Rattus norvegicus [6], this compound gave an IC50 of 220 nM.

As to `O=C(O)c1ccc2c(c1)CCCC2CCn1ccnc1` (stereo unspecified), the figures for the inhibition in vivo at 1 mg/kg in the test with Rattus norvegicus [1], in the test on Rattus norvegicus [5] and with Rattus norvegicus [7] were 28%, 93% and 59%, respectively. Besides, the x fold with Rattus norvegicus [2] came out at 3.38; in the test on Rattus norvegicus [9] it was 10.05. Further, the inhibition in vivo at 0.1 mg/kg in the test on Rattus norvegicus [3] was found to be 46%; with Rattus norvegicus [4], 53%; with Rattus norvegicus [8] it was 84%. This compound returned an IC50 in the test listed under Rattus norvegicus [6] of 14000 nM.

`O=C(O)/C=C/c1ccc(Cc2cncs2)cc1`: in the test on Rattus norvegicus [5], the inhibition in vivo at 1 mg/kg amounted to 39%. Further, inhibition in the test filed under Rattus norvegicus [6] was half-maximal at 1500 nM (IC50).

Regarding `C/C(=C\c1ccc(Cc2cccnc2)cc1)C(=O)O`, the figures for the inhibition in vivo at 1 mg/kg in the test with Rattus norvegicus [1], in the test on Rattus norvegicus [5] and with Rattus norvegicus [7] were 44%, 71% and 64%, respectively. In addition, the x fold amounted to 2.55 in the test with Rattus norvegicus [2] and 3.87 in the test with Rattus norvegicus [9]. In the test filed under Rattus norvegicus [6], this compound registered an IC50 of 150 nM.

For `O=C([O-])C1CCc2cc(Cc3cncs3)ccc2C1.[Na+]` (stereo unspecified), the x fold is 2.65 in the test with Rattus norvegicus [2] and 5.91 with Rattus norvegicus [9]. 1 mg/kg produced 69% inhibition in vivo in the test with Rattus norvegicus [5]. Moreover, in the test listed under Rattus norvegicus [6], 1900 nM corresponded to half-maximal inhibition (IC50).

Regarding `O=C([O-])c1ccc2c(c1)CC(Cc1cncs1)C2.[Na+]` (stereo unspecified), the values for the inhibition in vivo at 1 mg/kg with Rattus norvegicus [1], in the test with Rattus norvegicus [5] and in the test on Rattus norvegicus [7] were 52%, 94% and 87%, respectively. For the same compound, the x fold in the test with Rattus norvegicus [2] amounted to 3.52; in the test with Rattus norvegicus [9] it was 9.55. For the same compound, the inhibition in vivo at 0.1 mg/kg in the test with Rattus norvegicus [3] is 26%; with Rattus norvegicus [4], 62%; with Rattus norvegicus [8] it was 77%. In the test filed under Rattus norvegicus [6], this compound showed an IC50 of 400 nM.

Consider `O=C(O)c1ccc(OCCc2cncs2)cc1`, for which the inhibition in vivo at 1 mg/kg amounted to 54% in the test on Rattus norvegicus [1], 88% in the test on Rattus norvegicus [5] and 83% in the test on Rattus norvegicus [7]. The x fold with Rattus norvegicus [2] is 3.14. In the test filed under Rattus norvegicus [6], this compound displayed an IC50 of 3800 nM.

`Cl.O=C(O)c1ccc2c(c1)CCC(Cn1ccnc1)C2` (stereo unspecified): the inhibition in vivo at 1 mg/kg in the test with Rattus norvegicus [1] turned out to be 88%; in the test with Rattus norvegicus [5], 98%; in the test on Rattus norvegicus [7], 93%. In addition, the x fold amounted to 2.91 with Rattus norvegicus [2] and 5.9 in the test on Rattus norvegicus [9]. Besides, the inhibition in vivo at 0.1 mg/kg with Rattus norvegicus [3] stood at 88%; in the test with Rattus norvegicus [10], 85%; in the test with Rattus norvegicus [4] it was 93%; in the test on Rattus norvegicus [8], 95%; with Rattus norvegicus [11], 76%. For the same compound, in the test listed under Rattus norvegicus [6], the IC50 amounted to 1100 nM.

In the case of `Cl.O=C(O)c1ccc2c(c1)CC(Cn1ccnc1)CC2` (stereo unspecified), the x fold is reported as 1.99 with Rattus norvegicus [2] and 4.27 in the test on Rattus norvegicus [9]. The compound also yielded an inhibition in vivo at 1 mg/kg with Rattus norvegicus [5] of 57%. The same compound showed an IC50 in the test listed under Rattus norvegicus [6] of 5600 nM.

For the compound `Cl.O=C(O)c1cccc2c1CCCC2CCn1ccnc1` (stereo unspecified), the inhibition in vivo at 1 mg/kg in the test with Rattus norvegicus [1] stood at 76%; in the test with Rattus norvegicus [5] it was 93%; with Rattus norvegicus [7], 93%. Besides, the values for the x fold in the test with Rattus norvegicus [2] and with Rattus norvegicus [9] were 3.02 and 5.88, respectively. Moreover, the values for the inhibition in vivo at 0.1 mg/kg with Rattus norvegicus [3], in the test with Rattus norvegicus [4] and with Rattus norvegicus [8] were 64%, 74% and 79%, respectively. The same compound returned an IC50 in the test listed under Rattus norvegicus [6] of 5400 nM.

In the test on Rattus norvegicus [5], `O=C(O)c1cccc2c1CCC2CCn1ccnc1` (stereo unspecified) came in with an inhibition in vivo at 1 mg/kg of 97%. In the test listed under Rattus norvegicus [6], this compound gave an IC50 of 860 nM.

Turning to `Cl.O=C(O)c1ccc2c(c1)CC(Cn1ccnc1)C2` (stereo unspecified), the inhibition in vivo at 1 mg/kg was determined as 74% in the test on Rattus norvegicus [1], 95% with Rattus norvegicus [5] and 90% in the test with Rattus norvegicus [7]. Also, the x fold with Rattus norvegicus [2] is 3.57; in the test with Rattus norvegicus [9], 6.93. For the same compound, the inhibition in vivo at 0.1 mg/kg with Rattus norvegicus [3] was 51%; with Rattus norvegicus [4], 60%; in the test on Rattus norvegicus [8], 73%. Moreover, the IC50 in the test listed under Rattus norvegicus [6] amounted to 6600 nM.

`Cl.O=C(O)C1Cc2ccc(Cn3ccnc3)cc2C1` (stereo unspecified): the inhibition in vivo at 1 mg/kg in the test with Rattus norvegicus [1] is 61%; in the test with Rattus norvegicus [5], 87%; in the test on Rattus norvegicus [7], 75%. Also, the x fold in the test with Rattus norvegicus [2] worked out at 3.14; with Rattus norvegicus [9], 7.27. For the same compound, the inhibition in vivo at 0.1 mg/kg turned out to be 32% in the test with Rattus norvegicus [3], 46% with Rattus norvegicus [4] and 58% with Rattus norvegicus [8]. The compound further yielded an IC50 in the test filed under Rattus norvegicus [6] of 7200 nM.

For `Cl.O=C(O)C1CCc2cc(Cn3ccnc3)ccc2C1` (stereo unspecified), the inhibition in vivo at 1 mg/kg in the test on Rattus norvegicus [1] turned out to be 49%; with Rattus norvegicus [5] it was 88%; in the test with Rattus norvegicus [7], 69%. Further, the x fold came out at 2.22 with Rattus norvegicus [2] and 4.79 in the test with Rattus norvegicus [9]. In addition, the IC50 in the test filed under Rattus norvegicus [6] was 1400 nM.

Consider `O=C(O)CCCC/C=C(\c1ccccc1)c1cccnc1` [(E)-ISBOGREL], for which the inhibition in vivo at 1 mg/kg in the test on Rattus norvegicus [12] was determined as 80%; in the test on Rattus norvegicus [5] it was 96%. Moreover, the inhibition in vivo at 0.1 mg/kg in the test with Rattus norvegicus [10] is 75%; in the test on Rattus norvegicus [13], 40%. For the same compound, it took 250 nM to reach half-maximal inhibition in the test filed under Rattus norvegicus [6] (IC50).

As to `Cc1c(Cn2ccnc2)c2ccccc2n1CCC(=O)O` [DAZMEGREL], the inhibition in vivo at 1 mg/kg in the test with Rattus norvegicus [1] is 40%; in the test with Rattus norvegicus [5], 92%; in the test with Rattus norvegicus [7] it was 71%. Moreover, the figures for the x fold in the test on Rattus norvegicus [2] and in the test with Rattus norvegicus [9] were 2.26 and 5.36, respectively. Further, the inhibition in vivo at 0.1 mg/kg is 29% with Rattus norvegicus [3], 46% in the test with Rattus norvegicus [4] and 11% in the test on Rattus norvegicus [8]. Also, it took 12000 nM to reach half-maximal inhibition in the test listed under Rattus norvegicus [6] (IC50).

On to `O=C(O)c1ccc(OCCn2ccnc2)cc1` [DAZOXIBEN], for which the results for the inhibition in vivo at 1 mg/kg in the test on Rattus norvegicus [1], in the test with Rattus norvegicus [5] and in the test with Rattus norvegicus [7] were 8%, 50% and 21%, respectively. In addition, the x fold is recorded as 1.9 in the test on Rattus norvegicus [2] and 3.91 with Rattus norvegicus [9]. Moreover, the inhibition in vivo at 0.1 mg/kg in the test with Rattus norvegicus [4] was 6%; in the test on Rattus norvegicus [8], 25%. The same compound showed an IC50 in the test listed under Rattus norvegicus [6] of 11000 nM.

Take `O=C(O)/C=C/c1ccc(Cn2ccnc2)cc1` [OZAGREL]: the inhibition in vivo at 1 mg/kg in the test on Rattus norvegicus [1] amounted to 11%; in the test with Rattus norvegicus [5], 91%; in the test on Rattus norvegicus [7] it was 42%. In addition, the x fold with Rattus norvegicus [2] worked out at 2.5; in the test with Rattus norvegicus [9], 4.8. Besides, the inhibition in vivo at 0.1 mg/kg in the test on Rattus norvegicus [3] was determined as 46%; with Rattus norvegicus [4], 72%; in the test with Rattus norvegicus [8], 89%. Besides, the midpoint of inhibition in the test listed under Rattus norvegicus [6], the IC50, lay at 4500 nM.

What is called inhibition in vivo is the percentage by which the read-out fell short of the control. Usually IC50 stands for the point on the concentration scale where inhibition reaches its midpoint. A high value points to lower potency.
